One block for each compound: values may come before it.
Tests used:
[1] = Permeability by PAMPA; assay type: ADME; details: read-out: permeability
Procedure, shortened: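 PAMPA permeability measured at pH 6.5.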

[2] = AUC (0 to infinity) in mouse at 1 mg/kg, iv; assay type: ADME, organism-based; design: time infinity, dose 1 mg/kg, route intravenous; details: plasma
[3] = Volume of distribution at steady state in mouse at 1 mg/kg, iv; assay type: ADME, organism-based; design: dose 1 mg/kg, route intravenous; details: in vivo, read-out: Vdss
[4] = AUC (0 to infinity) in mouse at 3 mg/kg, po; assay type: ADME, organism-based; design: time infinity, dose 3 mg/kg, route oral; details: plasma
[5] = Bioavailability in mouse at 3 mg/kg, po; details: in vivo
[6] = Apparent permeability across human Caco-2 cells; assay type: ADME, cell-based
[7] = Tmax in mouse at 3 mg/kg, po; assay type: ADME, organism-based; design: dose 3 mg/kg, route oral; details: in vivo

SMILES: O=C(NC1CC2CCC(C1)N2Cc1ccc2cc(F)ccc2c1)c1ccccc1-c1ccccc1 (stereo not given)
Papp [1]: > 30 ×10⁻⁶ cm/s

SMILES: O=C(NC1CC2CCC(C1)N2Cc1ccc2cc(F)ccc2c1)c1cc[n+]([O-])cc1C(=O)N1CCCCC1 (stereo not given)
Papp [1]: 4.7 ×10⁻⁶ cm/s

Other lines, results leading:

AUC(0-inf) [2]: 190 ng·h/mL
Vd [3]: 9.88 L/kg
AUC(0-inf) [4]: 200 ng·h/mL
bioavailability [5]: 35%
Papp [6]: 4 ×10⁻⁶ cm/s
Tmax [7]: 48 min
SMILES: O=C(C=C1CCN(C(=O)c2ccccc2O)CC1)N[C@@H]1CCN(Cc2ccc3cc(F)ccc3c2)C1

Papp [1]: 27.3 ×10⁻⁶ cm/s
SMILES: Cc1ccc(C(=O)N2CCC(=CC(=O)N[C@@H]3CCN(Cc4ccc5cc(F)ccc5c4)C3)CC2)c(O)c1

Papp [1]: 19.9 ×10⁻⁶ cm/s
SMILES: O=C(C=C1CCN(C(=O)c2ccccc2)CC1)N[C@@H]1CCN(Cc2ccc3cc(F)ccc3c2)C1
